Consider 14 molecules from PubChem BioAssay.

The source made the active and inactive calls.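 How the source made its calls, unless noted: active means viability at or below 30% in both replicate assays; inconclusive means viability at or below 30% in just one of the two assays; inactive means the rest.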

Assay [1] in a line: reducers of endogenous Her2 protein level, primary screen, SKBR3 breast tumor cells, AlphaScreen, ATP viability (AID 461;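 active means Her2 level under about 52% in both replicate screens, with viability over 70% of control, limit read from the data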;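 on Her2 level: lower value means less Her2 protein in the cells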;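 on viability: percent of carrier control wells set as 100% viability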). To be noted: 18-24 h, measured here: SKBR3 viability, ATP luminescence, at 10 µM. Background: Alpha assays give light when donor and acceptor beads are brought close together.
Assay [2] has as its target Receptor tyrosine-protein kinase erbB-2 (Homo sapiens) (UniProt P04626). Described as above. As to conditions: 18-24 h, at 10 µM, stronger effect = lower value.
A short description of assay [3]: SK-BR-3 cell growth inhibitors, pilot screen, 24 h, human (AID 572;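 active means viability at or below 10% of carrier control in both of two separate runs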;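 further: compound exposure lasted between 18 and 24 h rather than exactly 24 h; 100% = carrier-treated control wells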). As to conditions: SK-BR-3 viability, CellTiter-Glo luminescence, at 10 µM, stronger effect = lower value. (Cellular ATP, detected with luciferase, serves as a proxy for viable cell number.)
Assay [4] is described as follows: HUVEC growth inhibition – cell-based, human, primary screen (AID 575).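 Further: 100% = median of untreated cell wells with 0.1% DMSO on each plate.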 To be noted: HUVEC proliferation, CellTiter-Glo luminescence, 72 h; at 10 µM; stronger effect = lower value. The gist of the method: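 Assay system: Primary human umbilical vein endothelial cells | Quantity: 1250 cells per well | Medium: Supplemented EBM, 2% fetal bovine serum | Detection: CellTiter-Glo luminescence measuring cellular ATP | Read-out: % viability vs DMSO wells | Plate: Collagen-coated 384-well format | Times: 72 h exposure, 37 °C, 5% CO2, 30 min RT equilibration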

Assay [5] is described as follows: growth inhibitors of H69AR lung tumor, primary screen, human, duplicate replicates (AID 580;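 active means viability at or under a set limit in both replicates, limit being median viability minus 3 SD, cut at about 48% in these data, passing the limit was not always enough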;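 further: 100% = mean luminescence of untreated wells and 0% = no signal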). As to conditions: H69AR lung tumor cells viability, ATP luminescence, 72 h; at 10 µM; stronger effect = lower value.
Assay [6] is described as follows: reversal of MRP1-mediated doxorubicin resistance, pilot screen, H69AR cells, doxorubicin co-treatment (AID 601;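 active means viability loss from added drug above about 55%, and viability with drug at most 40%, in both replicates, limit read from the data, passing the limit was not always enough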). As to conditions: CellTiter-Glo, 72 h, at 10 µM; for differential viability (reversal): stronger effect = higher value.
The nature of assay [7]: 384-well plate pilot, post-Golgi transport modulator project, inhibition of yeast transport mutant growth (AID 636; in the data active means inhibition above about 31%). As to conditions: absorbance 615 nm, about 18 h, stronger effect = higher value.
Assay [8] can be described thus: growth suppression of yeast trafficking mutant, preliminary HTS, modulators of trafficking downstream of Golgi apparatus project, 1536-format plate, OD 615 nm (AID 637; in the data active means inhibition above about 30%). To be noted: yeast transport mutant growth, absorbance 615 nm, 18 h; stronger effect = higher value.
Where [9] appears, read: H69AR cells + 2 uM doxorubicin, measured here: viability with 2 uM doxorubicin, stronger effect = lower value.
Where [10] appears, read: H69AR cells, compound alone cytotoxicity.

Chain of Receptor tyrosine-protein kinase erbB-2 (Homo sapiens) (P04626 whole entry, looked up): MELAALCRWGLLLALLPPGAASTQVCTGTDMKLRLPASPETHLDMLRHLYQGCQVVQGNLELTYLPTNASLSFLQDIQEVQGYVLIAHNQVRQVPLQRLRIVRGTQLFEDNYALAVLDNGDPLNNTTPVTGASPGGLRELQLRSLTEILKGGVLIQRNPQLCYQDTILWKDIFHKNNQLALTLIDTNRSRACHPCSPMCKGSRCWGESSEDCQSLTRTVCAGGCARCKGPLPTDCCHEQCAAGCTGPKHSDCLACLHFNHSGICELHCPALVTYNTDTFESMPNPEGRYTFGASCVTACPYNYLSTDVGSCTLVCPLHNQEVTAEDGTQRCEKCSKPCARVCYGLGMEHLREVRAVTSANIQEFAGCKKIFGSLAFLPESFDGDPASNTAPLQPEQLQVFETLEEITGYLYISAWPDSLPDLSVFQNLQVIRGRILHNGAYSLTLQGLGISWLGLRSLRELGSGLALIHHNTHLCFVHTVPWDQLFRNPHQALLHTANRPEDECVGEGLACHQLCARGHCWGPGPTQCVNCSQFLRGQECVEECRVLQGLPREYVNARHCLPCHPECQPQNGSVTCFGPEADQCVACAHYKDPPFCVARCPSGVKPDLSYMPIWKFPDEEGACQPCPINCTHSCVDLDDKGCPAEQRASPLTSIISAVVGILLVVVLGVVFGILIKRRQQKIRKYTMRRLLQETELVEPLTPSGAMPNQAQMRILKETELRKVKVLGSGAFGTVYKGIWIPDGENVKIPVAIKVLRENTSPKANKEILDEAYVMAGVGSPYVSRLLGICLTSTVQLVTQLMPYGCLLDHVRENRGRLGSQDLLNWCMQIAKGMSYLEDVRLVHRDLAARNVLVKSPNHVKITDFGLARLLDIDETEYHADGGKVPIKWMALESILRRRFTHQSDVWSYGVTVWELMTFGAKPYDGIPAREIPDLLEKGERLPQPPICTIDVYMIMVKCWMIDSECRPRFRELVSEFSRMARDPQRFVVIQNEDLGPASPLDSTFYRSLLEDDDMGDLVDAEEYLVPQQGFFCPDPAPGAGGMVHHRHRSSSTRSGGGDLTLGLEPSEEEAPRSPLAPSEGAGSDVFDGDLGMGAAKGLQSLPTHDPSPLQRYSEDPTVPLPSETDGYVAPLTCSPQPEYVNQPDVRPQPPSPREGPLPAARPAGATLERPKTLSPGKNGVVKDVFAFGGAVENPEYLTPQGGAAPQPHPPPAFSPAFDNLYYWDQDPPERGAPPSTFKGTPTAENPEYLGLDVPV

For orientation: viability means a read-out of living cells in per cent, often relative to untreated cells. Usually inhibition stands for the relative decrease from the control value, in per cent. Turning to `CCc1[nH]nc2c1C(c1cccc(OC(=O)N3CCOCC3)c1)C(C#N)=C(N)O2` (stereo not given), the viability in assay [1] is 133%; in assay [3] it was 133% (inactive); in assay [4] it was 103% (inactive); in assay [5], 89.5% (inactive); in assay [6] (setting [9]), 98.8%; in assay [6] (setting [10]), 89.5%. For the same molecule, in assay [2], the Her2 level is 124% (inactive). Also, the differential viability (reversal) in assay [6] (H69AR cells + 2 uM doxorubicin) was -9.21% (inactive). Besides, the figures for the inhibition in assay [7] and in assay [8] were -3.42% (inactive) and 0.95% (inactive), respectively.

`Cc1cccc(N2C(=O)CC(Sc3nc(C)c4c(n3)CCCC4)C2=O)c1` (stereo not given): the viability in assay [1] is 80.5%; in assay [3] it was 80.5% (inactive); in assay [4] it was 102% (inactive); in assay [5] it was 90.3% (inactive); in assay [6] (setting [9]) it was 90.3%; in assay [6] (setting [10]), 90.3%. Besides, the Her2 level in assay [2] was 128% (inactive). Further, in assay [6] (H69AR cells + 2 uM doxorubicin), the differential viability (reversal) was -0.055% (inactive). Further, the results for the inhibition in assay [7] and in assay [8] were -0.27% (inactive) and 27.5% (inactive), respectively.

As for `COc1ccc(C(=O)Cn2c(N3CCCCC3)nc3c2c(=O)n(C)c(=O)n3C)cc1OC`, the viability in assay [1] was 94%; in assay [3], 94% (inactive); in assay [4] it was 83.9% (inactive); in assay [5] it was 92.7% (inactive); in assay [6] (setting [9]) it was 99.1%; in assay [6] (setting [10]), 92.7%. Further, the Her2 level in assay [2] is 98.5% (inactive). The differential viability (reversal) in assay [6] (H69AR cells + 2 uM doxorubicin) was -6.42% (inactive). For the same molecule, the results for the inhibition in assay [7] and in assay [8] were 1.18% (inactive) and -1.48% (inactive), respectively.

For `Cn1c(=O)c2c(nc(SCc3nn[nH]n3)n2Cc2ccccc2F)n(C)c1=O`, the viability in assay [1] is 97.5%; in assay [3] it was 97.5% (inactive); in assay [4] it was 94.4% (inactive); in assay [5] it was 90.9% (inactive); in assay [6] (setting [9]), 93.7%; in assay [6] (setting [10]), 90.9%. Besides, the Her2 level in assay [2] is 97% (inactive). Moreover, the differential viability (reversal) in assay [6] (H69AR cells + 2 uM doxorubicin) was -2.83% (inactive). Also, the inhibition in assay [7] was -0.13% (inactive); in assay [8], 1.27% (inactive).

As to `CCOC(=O)C1C(=O)N(C(=O)c2ccc(OC)cc2)CC1c1ccccc1` (stereo not given), the viability is 91.5% in assay [1]; 91.5% (inactive) in assay [3]; 83.3% (inactive) in assay [4]; 86.6% (inactive) in assay [5]; 84.7% in assay [6] (setting [9]); 86.6% in assay [6] (setting [10]). The Her2 level in assay [2] is 94.5% (inactive). Further, the differential viability (reversal) in assay [6] (H69AR cells + 2 uM doxorubicin) was 1.9% (inactive). For the same molecule, the values for the inhibition in assay [7] and in assay [8] were -0.65% (inactive) and -5.41% (inactive), respectively.

`Cc1ccccc1CN1CCNC1=O`: the viability was 114% in assay [1]; 114% (inactive) in assay [3]; 88.3% (inactive) in assay [4]; 90.8% (inactive) in assay [5]; 81.9% in assay [6] (setting [9]); 90.8% in assay [6] (setting [10]). For the same molecule, in assay [2], the Her2 level was 80% (inactive). The differential viability (reversal) in assay [6] (H69AR cells + 2 uM doxorubicin) was 8.97% (inactive). Also, the figures for the inhibition in assay [7] and in assay [8] were -3.16% (inactive) and 6.61% (inactive), respectively.

In the case of `CCOC(=O)CNC(=O)CSc1ncnc2c1cnn2-c1ccccc1`, the viability was 87.5% in assay [1]; 87.5% (inactive) in assay [3]; 97.4% (inactive) in assay [4]; 102% (inactive) in assay [5]; 95.1% in assay [6] (setting [9]); 102% in assay [6] (setting [10]). The Her2 level in assay [2] is 94% (inactive). Further, the differential viability (reversal) in assay [6] (H69AR cells + 2 uM doxorubicin) was 6.58% (inactive). Further, the inhibition in assay [7] was -4% (inactive); in assay [8], -2.26% (inactive).

Take `O=C(CSCc1cnn(-c2ccccc2)c1-n1cccc1)NCC1CCCO1` (stereo not given): the viability in assay [1] is 97.5%; in assay [3], 97.5% (inactive); in assay [4] it was 94.1% (inactive); in assay [5], 93.7% (inactive); in assay [6] (setting [9]), 104%; in assay [6] (setting [10]) it was 93.7%. The Her2 level in assay [2] is 85% (inactive). In addition, in assay [6] (H69AR cells + 2 uM doxorubicin), the differential viability (reversal) is -10.7% (inactive). Further, the values for the inhibition in assay [7] and in assay [8] were -4.59% (inactive) and -2.7% (inactive), respectively.

`Cc1ccc(OC(=O)NC2CCS(=O)(=O)C2)cc1C` (stereo not given): the viability is 108% in assay [1]; 108% (inactive) in assay [3]; 103% (inactive) in assay [4]; 95.3% (inactive) in assay [5]; 92.7% in assay [6] (setting [9]); 95.3% in assay [6] (setting [10]). For the same molecule, the Her2 level in assay [2] was 95% (inactive). In addition, the differential viability (reversal) in assay [6] (H69AR cells + 2 uM doxorubicin) is 2.59% (inactive). In addition, the inhibition was -2.11% (inactive) in assay [7] and 6.23% (inactive) in assay [8].

Consider `CN(Cc1cccs1)CC(O)COCc1ccco1` (stereo not given), for which the viability was 107% in assay [1]; 107% (inactive) in assay [3]; 109% (inactive) in assay [4]; 90.5% (inactive) in assay [5]; 93.9% in assay [6] (setting [9]); 90.5% in assay [6] (setting [10]). Further, the Her2 level in assay [2] is 91.5% (inactive). For the same molecule, in assay [6] (H69AR cells + 2 uM doxorubicin), the differential viability (reversal) is -3.35% (inactive). For the same molecule, the inhibition in assay [7] was -3.92% (inactive); in assay [8], 2.22% (inactive).

Turning to `C=CCNC(=O)c1cccc(Br)c1`, the viability was 92% in assay [1]; 92% (inactive) in assay [3]; 89.4% (inactive) in assay [4]; 92% (inactive) in assay [5]; 101% in assay [6] (setting [9]); 92% in assay [6] (setting [10]). Besides, in assay [2], the Her2 level was 94% (inactive). In assay [6] (H69AR cells + 2 uM doxorubicin), the differential viability (reversal) was -9.44% (inactive). Further, the inhibition is 9.59% (inactive) in assay [7] and 5.08% (inactive) in assay [8].

Turning to `COc1ccc(NC(=O)CN(c2ccc(C)cc2)S(C)(=O)=O)c(OC)c1`, the viability was 90% in assay [1]; 90% (inactive) in assay [3]; 84.8% (inactive) in assay [4]; 101% (inactive) in assay [5]; 89.4% in assay [6] (setting [9]); 101% in assay [6] (setting [10]). Also, the Her2 level in assay [2] is 118% (inactive). Further, the differential viability (reversal) in assay [6] (H69AR cells + 2 uM doxorubicin) was 11.9% (inactive). Besides, the results for the inhibition in assay [7] and in assay [8] were -2.63% (inactive) and -3.5% (inactive), respectively.

In the case of `COc1cc2c(cc1OC)C(C)N(C(=O)c1cc3n(n1)C(C(F)(F)F)CC(c1ccco1)N3)CC2` (stereo not given), the viability in assay [1] was 108%; in assay [3] it was 108% (inactive); in assay [4], 62% (inactive); in assay [5], 75% (inactive); in assay [6] (setting [9]) it was 89.3%; in assay [6] (setting [10]), 75%. Also, in assay [2], the Her2 level was 68.5% (inactive). Further, in assay [6] (H69AR cells + 2 uM doxorubicin), the differential viability (reversal) was -14.3% (inactive). Further, the inhibition in assay [7] is -6% (inactive); in assay [8], 4.26% (inactive).

Regarding `CC(=O)c1cc(-c2ccc(F)cc2)n(CCC(=O)Nc2cc(C)[nH]n2)c1C`, the viability was 105% in assay [1]; 105% (inactive) in assay [3]; 102% (inactive) in assay [4]; 104% (inactive) in assay [5]; 85.5% in assay [6] (setting [9]); 104% in assay [6] (setting [10]). Further, the Her2 level in assay [2] was 82.5% (inactive). In assay [6] (H69AR cells + 2 uM doxorubicin), the differential viability (reversal) is 18.3% (inactive). Besides, the inhibition in assay [7] is -6.62% (inactive); in assay [8] it was 2.46% (inactive).
